Results from different studies.
Each line is one published result; the experiments were not run side by side.

SMILES	cell line	read-out	method	time	endpoint	result
C[C@]12CC[C@@H]3c4ccc(O)cc4CC[C@H]3[C@@H]1CC[C@@H]2O	Capan-2	cell growth or viability	ATP luminescence	72 h	EC90	150000 nM
COc1cc(Nc2nccc(-c3cnn4nc(OC)ccc34)n2)cc(C(F)(F)F)c1	BEN	cell growth or viability	ATP luminescence		IC50	> 3000 nM
CC#CC(=O)N1CC[C@@H](n2cc(-c3ccc(Oc4c(F)cccc4F)cc3)c3c(N)n[nH]c(=O)c32)C1	Granta-519	cell growth or viability	ATP luminescence	72 h	GI50	2690 nM
CC[C@@H]1C=CC(=O)O[C@@H]1C[C@@H](OC)[C@H](C)[C@H](OC)[C@@H](C)Cc1ccc(F)cc1	OVCAR-5	cell growth or viability	MTT	48 h	GI50	784 nM
CC/C(=C(\c1ccccc1)c1ccc(OCCN(C)C)cc1)c1ccccc1	Capan-2	cell growth or viability	ATP luminescence	72 h	EC90	25800 nM
COc1ccc(-c2ccc(-c3ccc(C(=N)N)nc3)s2)cc1Cl	OVCAR-5	cell growth or viability	SRB		GI50	1860 nM
CC[C@@H]1C=CC(=O)O[C@@H]1C[C@@H](O)[C@H](C)[C@H](OC)[C@@H](C)Cc1ccccc1	OVCAR-5	cell growth or viability	MTT	48 h	GI50	57.5 nM
C=CC(=O)N1CCC[C@@H](n2nc(-c3ccc(Oc4ccccc4)cc3)c3c(N)ncnc32)C1	Z-138	cell growth or viability	ATP luminescence	72 h	GI50	17200 nM
COc1ccc(S(=O)(=O)Nc2ccc3oc(-c4ccc(NC(=O)c5cccc(C)c5[N+](=O)[O-])cc4)nc3c2)cc1	DLD-1	colony formation			EC50	16000 nM
